Experimental data: ChEMBL document CHEMBL2157975 (Bioorg Med Chem Lett, 2012)

Assays:
[1] = target: T1, Type-1 angiotensin II receptor (Homo sapiens, UniProt P30556); assay: Inhibition of AT1 receptor
T1 sequence (P30556 whole entry): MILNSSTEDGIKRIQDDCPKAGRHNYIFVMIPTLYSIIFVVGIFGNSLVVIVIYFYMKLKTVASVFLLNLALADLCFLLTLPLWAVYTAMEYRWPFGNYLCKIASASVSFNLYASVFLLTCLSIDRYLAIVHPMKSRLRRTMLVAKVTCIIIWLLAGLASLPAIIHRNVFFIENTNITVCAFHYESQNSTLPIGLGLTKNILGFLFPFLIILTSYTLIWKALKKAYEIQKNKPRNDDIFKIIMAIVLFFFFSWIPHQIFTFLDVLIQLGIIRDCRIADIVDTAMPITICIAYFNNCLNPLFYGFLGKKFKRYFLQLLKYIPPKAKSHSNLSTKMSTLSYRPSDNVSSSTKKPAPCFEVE

[2] = test system: Plasma; assay: Plasma protein binding in mouse; assay type: ADME, cell-free
[3] = target: T2, Apelin receptor (Homo sapiens) (UniProt P35414); assay: Antagonist activity at APJ receptor assessed as inhibition of apelin13-induced cAMP accumulation; assay type: functional
T2 sequence (whole entry): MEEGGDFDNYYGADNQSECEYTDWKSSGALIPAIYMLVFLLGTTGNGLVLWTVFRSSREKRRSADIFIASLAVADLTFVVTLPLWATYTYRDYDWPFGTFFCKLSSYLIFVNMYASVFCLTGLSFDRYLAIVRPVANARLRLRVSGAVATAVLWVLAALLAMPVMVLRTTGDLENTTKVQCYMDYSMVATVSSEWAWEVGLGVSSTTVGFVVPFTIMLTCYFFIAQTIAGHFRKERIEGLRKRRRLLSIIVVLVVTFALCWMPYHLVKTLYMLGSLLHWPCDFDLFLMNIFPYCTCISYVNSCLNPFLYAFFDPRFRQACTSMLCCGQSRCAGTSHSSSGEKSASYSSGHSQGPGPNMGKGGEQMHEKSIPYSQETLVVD

[4] = Metabolic stability in plasma; assay type: ADME, cell-free
[5] = test system: Hepatocyte; assay: Cytotoxicity against human hepatocytes; assay type: cell-based
[6] = Metabolic stability in human hepatic microsomes assessed as compound remaining at 60 mins; assay type: ADME; conditions: liver microsomes, read-out: Stability
Outline: (§1)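 Test compound incubated with liver microsomes, human or mouse according to the line (the text also calls these liver homogenates). Read-out was the percentage of parent compound remaining after 60 min.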

[7] = Metabolic stability in mouse hepatic microsomes assessed as compound remaining at 60 mins; assay type: ADME; conditions: liver microsomes, read-out: Stability; outline: as §1
[8] = target: Kappa-type opioid receptor (Homo sapiens) (UniProt P41145); assay: Binding affinity to kappa-opioid receptor at 10 uM
[9] = Binding affinity to benzodiazepinone receptor at 10 uM

Sequence of Kappa-type opioid receptor (Homo sapiens) (P41145 whole entry): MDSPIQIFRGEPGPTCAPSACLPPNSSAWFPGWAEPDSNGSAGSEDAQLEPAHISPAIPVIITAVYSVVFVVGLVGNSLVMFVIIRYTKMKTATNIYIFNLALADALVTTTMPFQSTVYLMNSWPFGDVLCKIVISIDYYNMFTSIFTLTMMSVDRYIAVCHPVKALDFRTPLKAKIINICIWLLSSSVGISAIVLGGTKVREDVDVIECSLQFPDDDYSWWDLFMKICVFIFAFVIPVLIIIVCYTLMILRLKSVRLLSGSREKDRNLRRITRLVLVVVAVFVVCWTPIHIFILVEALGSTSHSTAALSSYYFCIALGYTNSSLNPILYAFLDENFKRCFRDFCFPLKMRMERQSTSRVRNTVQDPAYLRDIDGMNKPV

## O=C(Oc1coc(CSc2ncccn2)cc1=O)c1ccc([N+](=O)[O-])cc1
[1]
  IC50: > 79 µM
[2]
  PPB: 99.1%
[3]
  inhibition: Dose-dependent effect
[4]
  Stability: 42.2%
[5]
  Activity: > 50 µM
[6]
  remaining at 1 h: 4.2%
[7]
  remaining at 1 h: 4.9%
[8]
  Activity: < 50%
[9]
  Activity: < 70%
